Screens (PubChem)
An excerpt weighted towards active compounds, which were near 1.7% of everything screened.
Runt-CBFb FRET: blocks binding of human RUNX1 Runt domain to CBFb | Q01196+Q13951 | Cerulean-Runt/Venus-CBFb FRET ratio 530/480, 1 h | 0.46% of 220,000 active | inhibition, % at 20 µM;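 active = inhibition over about 50% at 20 µM in the single-dose screen, limit read from the data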;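 also: 0% = DMSO wells and 100% = excess unlabeled CBFb competitor control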
Target sequence (Q01196 whole entry, looked up, the tested form may be a part): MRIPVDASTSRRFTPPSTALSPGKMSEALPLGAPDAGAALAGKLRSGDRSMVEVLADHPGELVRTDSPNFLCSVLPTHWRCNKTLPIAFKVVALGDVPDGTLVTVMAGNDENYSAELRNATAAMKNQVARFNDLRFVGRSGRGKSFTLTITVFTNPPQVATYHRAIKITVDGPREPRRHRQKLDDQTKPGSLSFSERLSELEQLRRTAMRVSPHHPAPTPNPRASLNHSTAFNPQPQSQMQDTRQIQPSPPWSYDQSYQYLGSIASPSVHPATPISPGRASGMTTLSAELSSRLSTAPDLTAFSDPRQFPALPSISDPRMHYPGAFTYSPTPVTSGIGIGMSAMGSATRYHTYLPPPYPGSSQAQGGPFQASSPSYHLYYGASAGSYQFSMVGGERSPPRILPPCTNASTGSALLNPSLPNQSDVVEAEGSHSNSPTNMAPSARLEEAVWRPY
Target sequence (Q13951 whole entry, looked up, the tested form may be a part): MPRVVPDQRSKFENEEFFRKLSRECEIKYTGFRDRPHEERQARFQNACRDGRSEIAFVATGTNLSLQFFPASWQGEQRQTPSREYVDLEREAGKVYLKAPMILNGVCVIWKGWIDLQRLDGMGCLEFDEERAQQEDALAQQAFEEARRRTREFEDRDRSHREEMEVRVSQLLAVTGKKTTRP
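test system = Cerulean-Runt domain fusion protein, energy donor | probe or stimulus = Venus-CBFb binding partner, 100 nM | incubation = two 1 h room-temperature incubations shielded from light | detection = fluorescence energy transfer, 422 nm excitation, 530/480 nm emission | measure = loss of energy transfer signal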
RanGTP-Imp inh: inhibitors of RanGTP-importin-beta interaction, primary screen, biochemical, FRET, CFP-Ran, YFP-importin-beta, homogeneous; cell-free CFP-Ran/YFP-importin-beta FRET ratio; inhibition, % (no concentration beside the values); 1.1% of 300,000 active;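 active = more than half of the replicate wells show a fall in the fluorescence ratio signal beyond about 16%, limit read from the data, passing the limit was not always enough; inconclusive = exactly half of the replicate wells pass the set limit; inactive = fewer than half of replicates pass the limit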;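 also: 0% = DMSO wells and 100% = Ran loaded with GDP instead of GTP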
Rce1 inh: inhibitors of yeast Ras-converting enzyme; calls only; 0.27% of 290,000 active; Q03530; yeast membranes, quenched prenylated peptide cleavage fluorescence;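 active = fall in fluorescence gain of 50% or more versus controls, with final raw signal at or below 3038400; inconclusive = same 50% fall but final raw signal above 3038400; inactive = fall in fluorescence gain under 50%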;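 also: plate controls were neutral control wells for no effect and wells lacking membranes for full effect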
Runt-SMMHC FRET: inhibitors of human RUNX1 Runt domain binding to CBFb-SMMHC; Q01196+Q13951; Cerulean-Runt/Venus-CBFb-SMMHC FRET ratio 530/480, 1 h; inhibition, % at 20 µM; 0.74% of 220,000 active;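 active = mean inhibition across duplicate retests at 20 µM reaching about 50%, limit read from the data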;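 also: 0% = DMSO wells and 100% = wells with excess untagged CBFb-SMMHC; inhibitors lower the FRET ratio by blocking Runt binding to CBFb-SMMHC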
Vif imaging: HIV Vif inhibition. 0.35% of 340,000 active. AID 602346. HEK293T cells, Vif self-association by quenched fluorescence, imaging, 24 h. inhibition, % at 7.49 µM; in the data active = inhibition above about 50%, passing the limit was not always enough; inconclusive = no clear call, values can overlap the other calls; inactive = below about 31%
* hit, by the source's call; i = inactive; ? = inconclusive; nt = not tested or not shown; + = active, no number.

SMILES	Runt-CBFb FRET	RanGTP-Imp inh	Rce1 inh	Runt-SMMHC FRET	Vif imaging
O=C(NCc1ccccc1)c1cc2ccc(O)cc2oc1=O	nt	186*	?	nt	-3
Clc1nc(Nc2ccc(N3CCOCC3)cc2)c2ccccc2n1	-1	-1	i	1	-9
CN(C)CCCN1C(=O)c2cccc3cccc(c23)C1=O	nt	-3	+	nt	-3
CN(C(=O)COC(=O)c1cc([N+](=O)[O-])ccc1Sc1ccccc1)C1CCS(=O)(=O)C1 (stereo unspecified)	-1	0	+	0	19
CCN(CC)c1ccc(C(=O)c2ccccc2C(=O)O)c(O)c1	-2	1	+	-7	7
Cc1cc(C)n2cc(CSc3nc4ccccc4s3)nc2n1	0	?	i	-1	3
Cn1c2ccccc2c(=O)c2cc(C#Cc3ccsc3)ccc21	nt	73*	i	nt	0
COc1nc(N)c(S(=O)(=O)c2ccc(C)cc2)cc1C#N	10	5	i	24	-3
CCN1CCc2c(sc(NC(=O)c3ccc(S(=O)(=O)N4CCOCC4)cc3)c2C(N)=O)C1	9	?	i	16	-9
CCOc1cc(C(=O)NC2CC(C)(C)NC(C)(C)C2)cc(OCC)c1OCC	nt	6	nt	nt	0
COc1ccc(CN2CCNC(=O)C2CC(=O)NC2CCOCC2)c(F)c1 (stereo unspecified)	nt	-3	i	nt	9
CC(C)N(C(=O)[C@H]1C[C@H](CC(=O)NCCN2CCOCC2)C(=O)N2CCc3c([nH]c4cc(CCC(=O)N(C)C)ccc34)[C@]12C)C(C)C	nt	nt	nt	nt	103*
COc1ccc(-c2nn(-c3ccccc3)cc2C(=O)NC(=S)NNC(=O)c2ccncc2)cc1	5	?	nt	1	60*
O=S(=O)(c1ccc(S(=O)(=O)N2CCN(C3CCCCC3)CC2)cc1)N1CCCCCC1	-1	nt	nt	-4	?
O=C(N/N=C/C1CC=CCC1)c1cc2ccccc2cc1O (stereo unspecified)	-47	-10	i	-162	-7
CCC(=O)Nc1c(S(=O)(=O)c2ccccc2)c2nc3ccccc3nc2n1C(C)c1ccccc1 (stereo unspecified)	29	4	i	76*	-8
CCc1cc(=O)oc2c(C)c(OC(C)C(=O)NC3CC(C)(C)NC(C)(C)C3)ccc12 (stereo unspecified)	nt	0	+	nt	1
CC(C)N(C(=O)c1ccc(Cc2cn(C)c3ccccc23)nc1)C(C)C	nt	nt	nt	nt	-9
O=C(Nc1c2ccccc2nc2ccccc12)C(Cl)(Cl)Cl	12	135*	i	-14	-14
CSc1ncccc1C(=O)OCC(=O)NC(C)(C)C	1	1	i	-4	52*
COC(C/C=C\[C@H](O)[C@@H](C)OCc1ccccc1)OC	nt	-1	i	nt	nt
CCCCOc1ccc(-c2cc(C(F)(F)F)c(C#N)c(SCC(=O)O)n2)cc1	-36	-7	+	-89	0
CCOC(=O)CCC(=O)Nc1ccccc1C(N)=O	0	6	i	-1	-1
O=C(c1cc(C2CCCCN2S(=O)(=O)c2ccc(F)cc2F)on1)N1CCOCC1 (stereo unspecified)	nt	nt	nt	nt	-15
CCOC(=O)c1cc2c(=O)n3ccccc3nc2n(Cc2ccc(Cl)cc2)c1=N	nt	nt	nt	nt	-3
SMILES	Runt-CBFb FRET	RanGTP-Imp inh	Rce1 inh	Runt-SMMHC FRET	Vif imaging
C=CCN(CC=C)c1nc2ccccc2nc1C(C#N)C(=O)OCCOC (stereo unspecified)	18	20*	i	61*	-13
C=CCn1c(N)c(C(=O)Nc2ccc(C)c(C)c2)c2nc3ccccc3nc21	3	5	i	19	16
O=C(NCCSCc1ccc(Cl)cc1)c1cccs1	0	1	nt	-1	-2
O=C1c2ccccc2C(=O)N1CCCc1nc2ccccc2c(=O)n1Cc1ccco1	130*	6	i	7	-11
O=C(CCN1CCOCC1)c1ccccc1	2	?	i	3	2
CCCCn1c(=NC(=O)c2ccco2)c(C(=O)OCC)cc2c(=O)n3cccc(C)c3nc21	10	123*	i	82*	-3
O=C(Nc1cccc(Cl)c1)Nc1nnc(CC2=CCCCC2)s1	0	-1	nt	0	5
N#C/C(=C\c1cccs1)C(=O)Nc1ccccn1	-4	26*	i	-18	-1
CCOC(=O)c1sc2nc(-c3ccccc3)ccc2c1N	5	30*	i	20	19
CC1(C(=O)N(CC(=O)NC2CCCC2)Cc2ccccc2)CC(=O)N=C2C=CC=CN21 (stereo unspecified)	nt	-4	+	nt	1
CCc1nnc(NC(=O)CSc2ccc(-c3nc4ccc(C)cc4[nH]3)cn2)s1	-3	1	i	-7	-4
CC(=O)Nc1cccc(-c2ccnc3c2CC(C)(C(=O)NCc2ccncc2)O3)c1 (stereo unspecified)	nt	nt	nt	nt	3
Cc1ccc(O)c(Nc2c3ccccc3nc3ccccc23)c1	nt	24*	i	nt	-6
Cc1cc2nc(=O)c(/C=C3\C=Nc4ccccc43)c(N)n2o1	-5	47*	i	-45	3
COCCCn1c(=N)c(C(=O)NC2CCCCC2)cc2c(=O)n3ccccc3nc21	5	192*	i	83*	nt
Cc1ccc2c(CSc3nc4ccccc4c(=O)n3CCCO)cc(=O)oc2c1	nt	nt	nt	nt	-1
COc1ccc(C(=O)NC(CCSC)C(=O)NCc2nnc3ccccn23)cc1 (stereo unspecified)	nt	nt	nt	nt	-3
COc1ccc(C(=O)Nc2nc3cc4c(cc3s2)OCCO4)c(OC)c1	-3	0	i	-1	78*
O=C(Nc1cccc(C(F)(F)F)c1)c1ccc2nc(-c3ccco3)c(-c3ccco3)nc2c1	1	47*	i	-13	-2
CCOC(=O)N1CCc2c(sc(NC(=O)C3COc4ccccc4O3)c2C(N)=O)C1 (stereo unspecified)	nt	1	i	nt	-15
Cc1ccc(CNC(=O)C(=O)NCC2OCCN2S(=O)(=O)c2ccc(Br)cc2)cc1 (stereo unspecified)	nt	3	i	nt	-14
Cc1ccc(NC(=O)CSc2ncccn2)cc1F	1	96*	i	-1	2
CC(NC(=O)c1cccc(S(=O)(=O)N2CCN(Cc3ccccc3)CC2)c1)c1ccc(Cl)cc1 (stereo unspecified)	nt	nt	nt	nt	17
COCCCn1c(CCC(=O)O)ccc1-c1cccs1	22	55*	i	126*	-2
COc1ccc(CC(=O)Nc2sccc2C#N)cc1S(=O)(=O)N1CCOCC1	nt	1	i	nt	2
CCCCNC(=O)C1c2ccccc2Oc2ccccc21	2	22*	i	1	-8
CCC(CO)(CO)N(CC(=O)Nc1ccc(OC)cc1)CC(=O)Nc1ccc(OC)cc1	nt	28*	i	nt	-11
